According to ChEMBL document CHEMBL3244043, “Nucleoside 5'-monophosphate analogues. Synthesis of 5'-sulfamino-5'-deoxynucleosides” (J Med Chem, 1978):
The source made the active and inactive calls. The rule behind the calls is not given here.

What was measured:
Escherichia coli [1] = assay: Antibacterial activity against Escherichia coli K-12 assessed as growth inhibition at 1 x 10^-3 M relative to control; type: functional; conditions: read-out: GI
[2] = Drug degradation in HCl assessed as hydrolysis of 5'-sulfamino group to form amino nucleoside at 23 degC after 24 hrs; type: physicochemical; conditions: read-out: Drug degradation
Method in brief: (§1)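 Compound held in 0.1 M HCl at 23 °C for 24 h. Hydrolysis reported as percent cleavage of the 5'-sulfamino group, giving the amino nucleoside, and of the glycosidic bond, giving adenine.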

L1210 [3] = assay: Cytotoxicity against mouse L1210 cells assessed as growth inhibition at 1 x 10^-3 M; type: functional, cell-based
Enterococcus faecalis = assay: Antibacterial activity against Streptococcus faecalis assessed as growth inhibition at 1 x 10^-3 M relative to control; type: functional; conditions: read-out: GI
Escherichia coli [4] = assay: Antibacterial activity against Escherichia coli B assessed as growth inhibition at 1 x 10^-3 M relative to control; type: functional; conditions: read-out: GI
L1210 [5] = assay: Cytotoxicity against mouse L1210 cells assessed as cell growth at 1 x 10^-4 M; type: functional, cell-based
Human alphaherpesvirus 1 [6] = assay: Antiviral activity against Herpes simplex virus type 1 infected in African green monkey CV1 cells assessed as inhibition of viral replication at 10^-4 M; type: functional, organism-based; conditions: CV-1
[7] = Stability of the compound in NaOH assessed as cleavage of sulfamino group at 23 degC after 24 hrs; type: physicochemical
Method in brief: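 Compound exposed to 0.1 M NaOH at 23 °C for 24 h, then examined for any cleavage of the 5'-sulfamino group.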

[8] = Drug degradation in HCl assessed as hydrolysis of glycosidic linkage to form adenine at 23 degC after 24 hrs; type: physicochemical; conditions: read-out: Drug degradation; method in brief: as §1
Human alphaherpesvirus 1 [9] = assay: Antiviral activity against Herpes simplex virus type 1 infected in African green monkey CV1 cells assessed as inhibition of viral replication at 1 x 10^-5 M relative to control; type: functional; conditions: Human alphaherpesvirus 1, CV-1
Human alphaherpesvirus 1 [10] = assay: Antiviral activity against Herpes simplex virus type 1 infected in African green monkey CV1 cells assessed as inhibition of viral replication at 1 x 10^-4 M relative to control; type: functional; conditions: Human alphaherpesvirus 1, CV-1
[11] = Cytotoxicity against African green monkey CV1 cells assessed as effect on cell growth at 1 x 10^-4 M; type: cell-based; conditions: chlorocebus aethiops, cv-1, 100 µM

| SMILES | inhibition of growth at 1000 µM (Escherichia coli [1]) [%] | degraded at 24 h [2] [%] | growth inhibition (GI) (L1210 [3]) | inhibition of growth at 1000 µM (Enterococcus faecalis) [%] | inhibition of growth at 1000 µM (Escherichia coli [4]) [%] | Activity (L1210 [5]) | inhibition (Human alphaherpesvirus 1 [6]) | Stability [7] | degraded at 24 h [8] [%] | inhibition at 10 µM (Human alphaherpesvirus 1 [9]) [%] | inhibition at 100 µM (Human alphaherpesvirus 1 [10]) [%] | Activity [11] |
| --- | --- | --- | --- | --- | --- | --- | --- | --- | --- | --- | --- | --- |
| Nc1ncnc2c1ncn2[C@@H]1O[C@H](CNS(=O)(=O)O)[C@@H](O)[C@H]1O | < 10 | 0.75 | inactive | < 10 | < 10 | inactive | inactive | Stable | 16 |  |  |  |
| Cc1cn([C@H]2C[C@H](O)[C@@H](CNS(=O)(=O)O)O2)c(=O)[nH]c1=O | < 10 | 2.4 | inactive | < 10 | < 10 | inactive |  | Stable |  | 35 | 70 | Non-toxic |
